Test results from ChEMBL document CHEMBL4011632, “Design, Synthesis, and Evaluation of Thiazolidine-2,4-dione Derivatives as a Novel Class of Glutaminase Inhibitors” (J Med Chem, 2017).
Active and inactive are the calls of the source. No cut-off for these calls is given here.

Experiments:
[1] = Cmax in Sprague-Dawley rat at 1 mg/kg, po by HPLC-MS analysis; type: ADME, organism-based; parameters: dose 1 mg/kg, route oral; conditions: in vivo
Outline: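 Male rats (330−380 g, 9−10 weeks old), jugular-vein cannulated 1 day before dosing, n = 3. Dosed iv in DMA/PEG400 (20%/80%, v/v) or po in 1% CMC/0.5% Tween-80. Blood (100 μL) drawn at 0, 2 min, 5 min (iv only), 15 and 30 min, and 1, 2, 4, 6, 8 and 24 h. Plasma measured by LC-MS/MS; parameters from noncompartmental analysis.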

ASPC1 [2] = test: Antitumor activity against human Aspc-1 cells xenografted in Balb/cAnN.Cg-Foxn1nu/CrlNarl mouse assessed as tumor growth inhibition at 25 mg/kg, ip once daily administered for 5 days followed by 2 days without dosing for 43 days relative to control; type: functional; conditions: read-out: TGI
Outline: (§1)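 Male nude mice (7−8 weeks, 18−22 g) received 4.5 × 10^6 AsPC-1 cells sc in the right flank, in HBSS mixed 1:1 with Matrigel. Mice were randomized once mean tumor reached ~100 mm3 (day 1). Dosing was ip once daily, 5 days on/2 days off, with 2% DMSO/PBS as vehicle. Tumors were measured twice weekly, V = ab²/2. %TGI = [1 − ((Tt − T0)/(Ct − C0))] × 100 from median volumes; Student's t test.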

Mus musculus = test: Toxicity in BALB/CAnN.Cg-Foxn1nu/CrlNarl mouse xenografted with human Aspc-1 cells assessed as loss in body weight at 50 mg/kg, ip once daily administered for 5 days followed by 2 days without dosing for 43 days relative to control; type: organism-based, BALB/C; conditions: in vivo
[3] = Inhibition of recombinant human His-tagged KGA R387L mutant expressed in Escherichia coli BL21(DE3)pLysS using glutamine substrate preincubated for 10 mins followed by substrate addition measured after 60 mins
[4] = Inhibition of recombinant human His-tagged KGA K507A mutant expressed in Escherichia coli BL21(DE3)pLysS using glutamine substrate preincubated for 10 mins followed by substrate addition measured after 60 mins
Homo sapiens [5] = species: Homo sapiens; test: Selectivity ratio of IC50 for recombinant human His-tagged KGA S384A mutant expressed in Escherichia coli BL21(DE3)pLysS to IC50 for human His-tagged KGA (L123 to L669 residues) expressed in Escherichia coli BL21(DE3)pLysS
Homo sapiens [6] = species: Homo sapiens; test: Selectivity ratio of IC50 for recombinant human His-tagged KGA K507A mutant expressed in Escherichia coli BL21(DE3)pLysS to IC50 for human His-tagged KGA (L123 to L669 residues) expressed in Escherichia coli BL21(DE3)pLysS
ASPC1 [7] = test: Synergistic cytotoxicity against human Aspc-1 cells assessed as reduction in cell viability at ED50 in presence of doxorubicin by MTS assay; type: functional
Outline: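 AsPC-1 cells treated with compound combinations and viability read by MTS. Combination index at ED50, ED75 and ED90 calculated by the Chou−Talalay method. CI = 1 additive, <1 synergism, >1 antagonism. Representative of three independent experiments.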

[8] = target: T1, Peroxisome proliferator-activated receptor alpha (Homo sapiens) (UniProt Q07869); test: Transactivation of GAL4-DBD fused human PPARalpha LBD (193 to 469 residues) expressed in African green monkey CV1 cells after 18 to 24 hrs by luciferase reporter gene assay; type: cell-based
T1 sequence (whole entry): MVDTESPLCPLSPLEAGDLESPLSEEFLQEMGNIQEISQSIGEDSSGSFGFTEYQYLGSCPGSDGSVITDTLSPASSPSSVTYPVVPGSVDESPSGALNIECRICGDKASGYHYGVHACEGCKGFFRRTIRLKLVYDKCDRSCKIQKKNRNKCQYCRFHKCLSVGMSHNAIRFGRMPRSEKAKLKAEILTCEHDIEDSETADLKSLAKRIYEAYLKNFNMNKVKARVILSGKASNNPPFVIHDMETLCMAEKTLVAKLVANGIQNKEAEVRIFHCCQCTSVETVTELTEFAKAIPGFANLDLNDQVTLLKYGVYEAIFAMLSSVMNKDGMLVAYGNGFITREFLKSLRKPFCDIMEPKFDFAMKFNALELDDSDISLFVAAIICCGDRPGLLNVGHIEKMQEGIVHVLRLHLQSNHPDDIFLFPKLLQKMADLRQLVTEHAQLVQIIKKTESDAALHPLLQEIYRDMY

[9] = target: T2, Peroxisome proliferator-activated receptor delta (Homo sapiens) (UniProt Q03181); test: Transactivation of GAL4-DBD fused human PPARdelta LBD (165 to 441 residues) expressed in African green monkey CV1 cells after 18 to 24 hrs by luciferase reporter gene assay; type: cell-based
T2 sequence (whole entry): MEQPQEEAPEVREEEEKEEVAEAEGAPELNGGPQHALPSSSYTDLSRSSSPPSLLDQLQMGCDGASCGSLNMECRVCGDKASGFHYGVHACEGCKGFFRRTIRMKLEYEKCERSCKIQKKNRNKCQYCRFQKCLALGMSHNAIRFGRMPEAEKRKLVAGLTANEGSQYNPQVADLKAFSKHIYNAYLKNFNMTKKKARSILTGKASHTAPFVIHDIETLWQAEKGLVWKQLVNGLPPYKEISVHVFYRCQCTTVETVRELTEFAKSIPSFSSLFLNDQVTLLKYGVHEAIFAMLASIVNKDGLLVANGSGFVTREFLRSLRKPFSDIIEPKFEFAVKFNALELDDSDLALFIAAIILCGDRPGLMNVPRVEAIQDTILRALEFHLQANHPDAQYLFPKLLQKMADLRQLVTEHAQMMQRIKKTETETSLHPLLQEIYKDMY

[10] = target: T3, Peroxisome proliferator-activated receptor gamma (Homo sapiens) (UniProt P37231); test: Transactivation of GAL4-DBD fused human PPARgamma LBD (199 to 477 residues) expressed in African green monkey CV1 cells after 18 to 24 hrs by luciferase reporter gene assay; type: cell-based
T3 sequence (whole entry): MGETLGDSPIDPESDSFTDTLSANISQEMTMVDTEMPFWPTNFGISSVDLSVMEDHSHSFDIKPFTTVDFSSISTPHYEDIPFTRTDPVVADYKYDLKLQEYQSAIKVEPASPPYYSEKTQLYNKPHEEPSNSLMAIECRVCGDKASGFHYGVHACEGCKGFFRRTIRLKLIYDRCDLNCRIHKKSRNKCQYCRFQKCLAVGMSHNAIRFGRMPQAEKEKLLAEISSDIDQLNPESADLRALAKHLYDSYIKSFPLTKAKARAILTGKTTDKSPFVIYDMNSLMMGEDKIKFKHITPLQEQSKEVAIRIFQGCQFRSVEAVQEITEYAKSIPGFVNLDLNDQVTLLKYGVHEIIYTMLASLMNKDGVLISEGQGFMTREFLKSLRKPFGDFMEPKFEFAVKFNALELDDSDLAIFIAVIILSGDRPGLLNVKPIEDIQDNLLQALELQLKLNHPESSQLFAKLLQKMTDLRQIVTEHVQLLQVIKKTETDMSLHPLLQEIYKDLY

ASPC1 [11] = test: Antitumor activity against human Aspc-1 cells xenografted in Balb/cAnN.Cg-Foxn1nu/CrlNarl nude mouse assessed as tumor growth inhibition at 50 mg/kg, ip once daily administered for 5 days followed by 2 days without dosing for 68 days relative to control; type: functional; conditions: read-out: TGI; outline: as §1

## Cc1cc(/C=C2\SC(=O)NC2=O)c(C)n1-c1ccc(-c2ccc(/C=C3\SC(=O)NC3=O)cc2)cc1
[1]
  Cmax: 16.6 ng/mL
ASPC1 [2]
  inhibition in vivo at 25 mg/kg: 60%
Mus musculus
  Activity: > 10%
[3]
  IC50: 1270 nM
[4]
  IC50: 1040 nM
Homo sapiens [5]
  Ratio IC50: 3.5
Homo sapiens [6]
  Ratio IC50: 10.2
ASPC1 [7]
  CI: 0.45 - 0.68

## Cc1cc(/C=C2\SC(=O)NC2=O)c(C)n1-c1ccc(-c2ccc(/C=C3\SC(=O)NC3=O)c(Cl)c2)cc1
[3]
  IC50: 770 nM
[4]
  IC50: 269 nM
Homo sapiens [5]
  Ratio IC50: 1.5
Homo sapiens [6]
  Ratio IC50: 4.7
[8]
  Activity: inactive
[9]
  Activity: inactive
[10]
  Activity: inactive

## O=C1NC(=O)/C(=C/c2ccc(-c3ccc(-n4c(-c5cccs5)cc(/C=C5\SC(=O)NC5=O)c4-c4cccs4)cc3)cc2)S1
ASPC1 [11]
  inhibition in vivo at 50 mg/kg: 49%
ASPC1 [7]
  CI: 0.45 - 0.68
[8]
  Activity: inactive
[9]
  Activity: inactive
[10]
  Activity: inactive
